ChEMBL document CHEMBL2176871, “Development of ligands at γ-aminobutyrric acid type A (GABAA) receptor subtype as new agents for pain relief” (Bioorg Med Chem, 2011)
Calls of active or inactive are those of the source.

How the values were obtained:
Rattus norvegicus [1] = assay: Toxicity in Sprague-Dawley rat mononeuropathy pain model assessed as effect on contralateral paw pressure at 3 mg/kg, po after 45 mins by paw pressure test; format: organism-based; set-up: dose 3 mg/kg, route oral; conditions: in vivo, 0.75 h
Outline: (§1)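 Same sciatic-ligation rat model, 14 days after surgery. Threshold measured on the non-operated contralateral hind paw by analgesimeter at 32 g/s; first-struggle endpoint; 250 g cut-off; pretest rats outside 40–75 g rejected. Compound given po in 10 ml/kg; readings at 15, 30 and 45 min.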

Rattus norvegicus [2] = assay: Toxicity in Sprague-Dawley rat mononeuropathy pain model assessed as effect on contralateral paw pressure at 3 mg/kg, po after 15 mins by paw pressure test; format: organism-based; set-up: dose 3 mg/kg, route oral; conditions: in vivo, 0.25 h; outline: as §1
Rattus norvegicus [3] = assay: Toxicity in Sprague-Dawley rat mononeuropathy pain model assessed as effect on contralateral paw pressure at 10 mg/kg, po after 30 mins by paw pressure test; format: organism-based; set-up: dose 10 mg/kg, route oral; conditions: in vivo, 0.5 h; outline: as §1
Rattus norvegicus [4] = assay: Toxicity in Sprague-Dawley rat mononeuropathy pain model assessed as effect on contralateral paw pressure at 3 mg/kg, po after 30 mins by paw pressure test; format: organism-based; set-up: dose 3 mg/kg, route oral; conditions: in vivo, 0.5 h; outline: as §1
Rattus norvegicus [5] = assay: Toxicity in Sprague-Dawley rat mononeuropathy pain model assessed as effect on contralateral paw pressure at 30 mg/kg, po after 30 mins by paw pressure test; format: organism-based; set-up: dose 30 mg/kg, route oral; conditions: in vivo, 0.5 h; outline: as §1
Rattus norvegicus [6] = assay: Antinociceptive activity in Sprague-Dawley rat mononeuropathy pain model assessed as increase in injured paw pressure at 3 mg/kg, po after 15 mins by paw pressure test relative to non-treated control; format: functional
Outline: (§2)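 Chronic constriction injury: loose ligatures placed on the common sciatic nerve under chloral hydrate; contralateral sham dissection. Tested 14 days after surgery. Paw pressure applied at 32 g/s; threshold taken as the force causing the first struggle; cut-off 250 g; pretest outliers (<40 g or >75 g) excluded. Oral dosing in 10 ml/kg; read at 15, 30 and 45 min; compared with a CMC-treated group.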

Mus musculus [7] = assay: Antihyperalgesic activity Swiss albino mouse […] assessed as licking latency time at 30 mg/kg, po after 60 mins by hot plate test (reference value: 14.9 +/- 1.1 secs); format: functional
Outline: (§3)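 Hot plate at 52.5 ± 0.1 °C in non-diabetic male Swiss mice. Latency to licking of fore or hind paws was timed before dosing and every 15 min up to 60 min after oral dosing. Mice with pretest latencies below 12 s or above 18 s were excluded. Cut-off was 45 s.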

[8] = Displacement of [3H]Ro151788 from GABA(A)/BzR in bovine cerebral cortex membrane; format: cell membranes, Bos taurus
Outline: (§4)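 Bovine cerebral cortex membranes in 50 mM Tris-citrate pH 7.4; [3H]flumazenil displacement. Compounds first tested at a fixed 10 µM; Ki determined only when inhibition exceeded 80%, using at least six concentrations. Five experiments run in triplicate; IC50 obtained by iterative curve fitting and converted to Ki with the Cheng–Prusoff equation.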

Rattus norvegicus [9] = assay: Toxicity in Sprague-Dawley rat mononeuropathy pain model assessed as effect on contralateral paw pressure at 30 mg/kg, po after 45 mins by paw pressure test; format: organism-based; set-up: dose 30 mg/kg, route oral; conditions: in vivo, 0.75 h; outline: as §1
Mus musculus [10] = assay: Antihyperalgesic activity Swiss albino mouse […] assessed as licking latency time at 30 mg/kg, po after 30 mins by hot plate test (reference value: 14.9 +/- 1.1 secs); format: functional; outline: as §3
Mus musculus [11] = assay: Antihyperalgesic activity against streptozotocin-induced hyperalgesia in Swiss albino mouse […] assessed as licking latency time at 30 mg/kg, po after 45 mins by hot plate test (reference value: 10.4 +/- 0.8 secs); format: functional
Mus musculus [12] = assay: Antihyperalgesic activity Swiss albino mouse […] assessed as licking latency time at 30 mg/kg, po after 45 mins by hot plate test (reference value: 14.9 +/- 1.1 secs); format: functional; outline: as §3
Mus musculus [13] = assay: Antihyperalgesic activity against streptozotocin-induced hyperalgesia in Swiss albino mouse […] assessed as licking latency time at 30 mg/kg, po after 60 mins by hot plate test (reference value: 10.4 +/- 0.8 secs); format: functional
Bos taurus = species on record: Bos taurus; assay: Displacement of [3H]Ro151788 from GABA(A)/BzR in bovine cerebral cortex membrane at 10 uM; format: cell membranes; outline: as §4
Rattus norvegicus [14] = assay: Antinociceptive activity in Sprague-Dawley rat mononeuropathy pain model assessed as increase in injured paw pressure at 30 mg/kg, po after 45 mins by paw pressure test relative to non-treated control; format: functional; outline: as §2
Rattus norvegicus [15] = assay: Antinociceptive activity in Sprague-Dawley rat mononeuropathy pain model assessed as increase in injured paw pressure at 10 mg/kg, po after 45 mins by paw pressure test relative to non-treated control; format: functional; outline: as §2
Rattus norvegicus [16] = assay: Toxicity in Sprague-Dawley rat mononeuropathy pain model assessed as effect on contralateral paw pressure at 10 mg/kg, po after 45 mins by paw pressure test; format: organism-based; set-up: dose 10 mg/kg, route oral; conditions: in vivo, 0.75 h; outline: as §1
Rattus norvegicus [17] = assay: Toxicity in Sprague-Dawley rat mononeuropathy pain model assessed as effect on contralateral paw pressure at 10 mg/kg, po after 15 mins by paw pressure test; format: organism-based; set-up: dose 10 mg/kg, route oral; conditions: in vivo, 0.25 h; outline: as §1
Rattus norvegicus [18] = assay: Antinociceptive activity in Sprague-Dawley rat mononeuropathy pain model assessed as increase in injured paw pressure at 30 mg/kg, po after 15 mins by paw pressure test relative to non-treated control; format: functional; outline: as §2
Mus musculus [19] = assay: Antihyperalgesic activity against streptozotocin-induced hyperalgesia in Swiss albino mouse […] assessed as licking latency time at 30 mg/kg, po after 30 mins by hot plate test (reference value: 10.4 +/- 0.8 secs); format: functional
Rattus norvegicus [20] = assay: Antinociceptive activity in Sprague-Dawley rat mononeuropathy pain model assessed as increase in injured paw pressure at 3 mg/kg, po after 45 mins by paw pressure test relative to non-treated control; format: functional; outline: as §2
Mus musculus [21] = assay: Analgesic activity in Swiss albino mouse abdominal constriction model assessed as decrease in number of acetic acid-induced writhing at 10 to 30 mg/kg, po after 30 mins; format: functional, organism-based; conditions: Abdomen
Outline: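 Male Swiss albino mice (23–30 g). Compounds given po in 1% CMC vehicle 30 min before the test. Acetic acid 0.6% injected i.p. at 10 ml/kg. Stretching movements were counted for 10 min, starting 5 min after the acetic acid injection. 8–15 mice per group.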

Mus musculus [22] = assay: Anticonvulsant activity in Swiss albino mouse […] assessed as protection against intraperitoneally administered pentylenetetrazol-induced seizures at 30 mg/kg, po after 30 mins; format: functional
Outline: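 Male Swiss albino mice. Compounds given po and PTZ 90 mg/kg injected 30 min later; PTZ was dissolved in 0.9% NaCl saline. Clonic generalized convulsions were recorded over 30 min. Each value is the mean of 10 mice. The methods give the PTZ route as s.c. and the table footnote gives it as ip.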

Rattus norvegicus [23] = assay: Antinociceptive activity in Sprague-Dawley rat mononeuropathy pain model assessed as increase in injured paw pressure at 3 mg/kg, po after 30 mins by paw pressure test relative to non-treated control; format: functional; outline: as §2
Rattus norvegicus [24] = assay: Antinociceptive activity in Sprague-Dawley rat mononeuropathy pain model assessed as increase in injured paw pressure at 10 mg/kg, po after 15 mins by paw pressure test relative to non-treated control; format: functional; outline: as §2
Rattus norvegicus [25] = assay: Toxicity in Sprague-Dawley rat mononeuropathy pain model assessed as effect on contralateral paw pressure at 30 mg/kg, po after 15 mins by paw pressure test; format: organism-based; set-up: dose 30 mg/kg, route oral; conditions: in vivo, 0.25 h; outline: as §1
Rattus norvegicus [26] = assay: Antinociceptive activity in Sprague-Dawley rat mononeuropathy pain model assessed as increase in injured paw pressure at 30 mg/kg, po after 30 mins by paw pressure test relative to non-treated control; format: functional; outline: as §2
Rattus norvegicus [27] = assay: Antinociceptive activity in Sprague-Dawley rat mononeuropathy pain model assessed as increase in injured paw pressure at 10 mg/kg, po after 30 mins by paw pressure test relative to non-treated control; format: functional; outline: as §2
Mus musculus [28] = assay: Antihyperalgesic activity against streptozotocin-induced hyperalgesia in Swiss albino mouse […] assessed as licking latency time at 30 mg/kg, po after 15 mins by hot plate test (reference value: 10.4 +/- 0.8 secs); format: functional
Mus musculus [29] = assay: Anxiolytic-like activity in Swiss albino mouse at 10 mg/kg, po after 30 mins by light/dark box test; format: functional, organism-based; set-up: dose 10 mg/kg
Outline: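 Male Swiss mice tested in a two-compartment light/dark box. Transfers between compartments and time spent in the lit side recorded. Compound given po 30 min before testing, in 10 ml/kg; flumazenil given i.p. for antagonism; 8 mice per group.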

Mus musculus [30] = assay: Antihyperalgesic activity Swiss albino mouse […] assessed as licking latency time at 30 mg/kg, po after 15 mins by hot plate test (reference value: 14.9 +/- 1.1 secs); format: functional; outline: as §3

Ki [8]: 109 pM | inhibition (Bos taurus): > 80%
Structure (SMILES): [O-][n+]1nc2c(I)cnn2c2cc(NCc3ccccc3)ccc21
Activity (Rattus norvegicus [1]): 60.7 g | Activity (Rattus norvegicus [2]): 62.3 g | Activity (Rattus norvegicus [3]): 61.5 g | Activity (Rattus norvegicus [4]): 59.5 g | Activity (Rattus norvegicus [5]): 58.9 g | Activity (Rattus norvegicus [6]): 41.4 g | Time (Mus musculus [7]): 16.3 s | Activity (Rattus norvegicus [9]): 62.2 g | Time (Mus musculus [10]): 16.9 s | Time (Mus musculus [11]): 17.3 s | Time (Mus musculus [12]): 15.8 s | Time (Mus musculus [13]): 17.9 s | Activity (Rattus norvegicus [14]): 38.1 g | Activity (Rattus norvegicus [15]): 36.7 g | Activity (Rattus norvegicus [16]): 61.2 g | Activity (Rattus norvegicus [17]): 64.8 g | Activity (Rattus norvegicus [18]): 46.4 g | Time (Mus musculus [19]): 16.4 s | Activity (Rattus norvegicus [20]): 31.2 g | Activity (Mus musculus [21]): inactive | Activity (Mus musculus [22]): 10% | Activity (Rattus norvegicus [23]): 33.8 g | Activity (Rattus norvegicus [24]): 49.5 g | Activity (Rattus norvegicus [25]): 61.7 g | Activity (Rattus norvegicus [26]): 42.3 g | Activity (Rattus norvegicus [27]): 44.8 g | Time (Mus musculus [28]): 16.6 s | Activity (Mus musculus [29]): Active | Time (Mus musculus [30]): 16.3 s
